Tests used:
[1] = target: Alpha adrenergic receptor 1A and 1D (Rattus norvegicus) (UniProt P23944+P43140); test: Selectivity given as ratio of pKb value against Alpha-1D receptor to pKb value against alpha1A receptor in rat; assay type: functional
[2] = target: T1, Alpha-1A adrenergic receptor (Rattus norvegicus) (UniProt P43140); test: Inhibition of (-)-noradrenaline-induced contraction of rat prostatic vas deferens (alpha1A receptor); assay type: functional
T1 sequence (whole entry): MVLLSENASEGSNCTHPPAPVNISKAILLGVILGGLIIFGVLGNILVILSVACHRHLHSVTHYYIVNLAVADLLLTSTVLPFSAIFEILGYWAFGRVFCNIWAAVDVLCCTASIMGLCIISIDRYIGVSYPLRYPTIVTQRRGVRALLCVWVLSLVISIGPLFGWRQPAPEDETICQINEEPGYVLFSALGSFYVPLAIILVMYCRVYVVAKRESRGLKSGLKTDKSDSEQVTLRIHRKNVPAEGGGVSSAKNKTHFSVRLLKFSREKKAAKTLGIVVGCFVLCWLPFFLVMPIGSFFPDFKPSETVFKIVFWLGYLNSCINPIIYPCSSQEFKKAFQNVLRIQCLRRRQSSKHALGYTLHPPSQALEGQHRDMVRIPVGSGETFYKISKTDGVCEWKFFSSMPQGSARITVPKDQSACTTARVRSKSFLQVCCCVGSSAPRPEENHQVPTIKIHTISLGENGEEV
In short: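 Rat prostatic vas deferens portion equilibrated 60 min, washed every 15 min, primed twice with 10 µM noradrenaline, re-equilibrated 60 min; control noradrenaline concentration-response curve, then antagonist 30 min before repeat curve.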

[3] = target: Alpha adrenergic receptor (1a and 1d) (Homo sapiens) (UniProt P35348+P25100); test: Selectivity over human alpha-1d/alpha-1a receptor; assay type: protein assay
Chain of Alpha adrenergic receptor (1a and 1d) (Homo sapiens) (P25100 whole entry, looked up, one chain of several): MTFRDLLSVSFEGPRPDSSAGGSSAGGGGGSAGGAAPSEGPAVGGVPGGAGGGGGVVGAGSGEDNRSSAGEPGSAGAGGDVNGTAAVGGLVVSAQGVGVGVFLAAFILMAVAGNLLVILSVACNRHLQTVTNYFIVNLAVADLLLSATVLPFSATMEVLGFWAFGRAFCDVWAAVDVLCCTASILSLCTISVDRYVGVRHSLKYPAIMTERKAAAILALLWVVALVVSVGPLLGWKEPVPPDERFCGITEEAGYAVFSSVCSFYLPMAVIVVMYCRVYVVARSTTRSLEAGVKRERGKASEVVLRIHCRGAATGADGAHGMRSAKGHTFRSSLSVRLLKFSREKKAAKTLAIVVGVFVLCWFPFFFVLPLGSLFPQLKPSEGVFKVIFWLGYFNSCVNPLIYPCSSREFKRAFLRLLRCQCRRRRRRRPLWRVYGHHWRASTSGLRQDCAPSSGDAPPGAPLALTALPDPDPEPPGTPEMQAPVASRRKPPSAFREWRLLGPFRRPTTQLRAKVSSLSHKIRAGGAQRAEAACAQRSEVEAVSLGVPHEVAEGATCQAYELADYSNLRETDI

[4] = target: T2, Alpha-1A adrenergic receptor (Homo sapiens, UniProt P35348); test: Affinity constant towards human recombinant Alpha-1A adrenergic receptor using [3H]prazosin (from CHO cells) as radioligand by radioligand binding assay; assay type: cell-based
T2 sequence (P35348 whole entry): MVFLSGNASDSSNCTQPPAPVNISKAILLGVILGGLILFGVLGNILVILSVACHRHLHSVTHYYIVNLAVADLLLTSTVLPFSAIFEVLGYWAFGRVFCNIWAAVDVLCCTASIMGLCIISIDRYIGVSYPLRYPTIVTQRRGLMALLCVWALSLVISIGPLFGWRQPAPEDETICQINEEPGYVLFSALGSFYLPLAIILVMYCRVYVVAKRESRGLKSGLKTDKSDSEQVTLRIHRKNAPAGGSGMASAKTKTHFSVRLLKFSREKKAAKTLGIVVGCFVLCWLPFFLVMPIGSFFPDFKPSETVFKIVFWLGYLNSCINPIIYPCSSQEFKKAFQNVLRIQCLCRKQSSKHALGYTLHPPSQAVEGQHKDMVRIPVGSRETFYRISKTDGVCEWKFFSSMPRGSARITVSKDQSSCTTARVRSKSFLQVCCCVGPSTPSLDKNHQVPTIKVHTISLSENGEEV

[5] = Selectivity over human alpha-1d/alpha-1b receptor
[6] = target: T3, Alpha-1B adrenergic receptor (Rattus norvegicus) (UniProt P15823); test: Inhibition of (-)-phenylephrine-induced contraction of rat spleen (Alpha-1B adrenergic receptor ); assay type: functional, tissue-based
T3 sequence (whole entry): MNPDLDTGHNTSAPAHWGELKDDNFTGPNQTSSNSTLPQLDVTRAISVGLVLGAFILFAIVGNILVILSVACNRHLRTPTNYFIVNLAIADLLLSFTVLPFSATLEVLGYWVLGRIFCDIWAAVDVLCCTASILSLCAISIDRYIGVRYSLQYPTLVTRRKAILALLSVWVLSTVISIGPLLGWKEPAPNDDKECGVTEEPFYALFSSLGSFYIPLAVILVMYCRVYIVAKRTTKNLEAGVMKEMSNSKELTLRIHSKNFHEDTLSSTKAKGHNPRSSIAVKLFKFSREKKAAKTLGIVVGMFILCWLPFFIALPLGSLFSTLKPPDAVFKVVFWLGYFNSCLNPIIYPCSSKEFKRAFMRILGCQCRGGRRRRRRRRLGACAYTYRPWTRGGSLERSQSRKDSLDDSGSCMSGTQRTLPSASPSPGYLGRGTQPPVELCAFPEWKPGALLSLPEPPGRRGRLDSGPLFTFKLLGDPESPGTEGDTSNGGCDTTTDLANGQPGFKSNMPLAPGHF
In short: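 Rat spleen strips in buffer containing 4 µM propranolol to block β-adrenoceptors, 1 g resting tension, 2 h equilibration. Isometric cumulative phenylephrine curves at 30 min intervals; first discarded, second control.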

[7] = target: Alpha adrenergic receptor 1A and 1B (Rattus norvegicus) (UniProt P15823+P43140); test: Selectivity given as ratio of pKb value against alpha1A receptor to pKb value against alpha-1B receptor in rat; assay type: functional
[8] = target: T4, Alpha-1B adrenergic receptor (Homo sapiens, UniProt P35368); test: Affinity constant towards human recombinant Alpha-1B adrenergic receptor using [3H]prazosin (from CHO cells) as radioligand by radioligand binding assay; assay type: cell-based
T4 sequence (P35368 whole entry): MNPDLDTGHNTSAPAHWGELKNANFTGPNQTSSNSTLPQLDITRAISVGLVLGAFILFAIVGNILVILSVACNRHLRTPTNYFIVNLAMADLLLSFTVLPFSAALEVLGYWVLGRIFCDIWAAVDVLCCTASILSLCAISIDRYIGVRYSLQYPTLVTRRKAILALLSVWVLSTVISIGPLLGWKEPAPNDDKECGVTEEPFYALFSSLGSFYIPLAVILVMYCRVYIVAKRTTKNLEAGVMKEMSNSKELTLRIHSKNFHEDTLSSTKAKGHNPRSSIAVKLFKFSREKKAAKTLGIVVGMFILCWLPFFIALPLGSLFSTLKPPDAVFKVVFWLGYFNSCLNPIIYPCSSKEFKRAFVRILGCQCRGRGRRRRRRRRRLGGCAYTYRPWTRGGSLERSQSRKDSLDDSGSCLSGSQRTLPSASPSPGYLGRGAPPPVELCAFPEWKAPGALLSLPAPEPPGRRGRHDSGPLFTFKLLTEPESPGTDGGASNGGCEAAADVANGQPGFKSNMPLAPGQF
In short: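 Membranes of CHO cells stably expressing each cloned human α1 subtype (30 µg protein) incubated with 0.1-0.4 nM [3H]prazosin in 50 mM Tris-HCl pH 7.4, 30 min at 25 °C, with competitor. Nonspecific binding with 10 µM phentolamine. Stopped by ice-cold buffer and filtration on PEI-pretreated filters. IC50 by curve fitting, Ki via Cheng-Prusoff. Mean of two to three experiments in triplicate.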

Chain of Alpha adrenergic receptor 1A and 1D (Rattus norvegicus) (P23944 whole entry, looked up, one chain of several): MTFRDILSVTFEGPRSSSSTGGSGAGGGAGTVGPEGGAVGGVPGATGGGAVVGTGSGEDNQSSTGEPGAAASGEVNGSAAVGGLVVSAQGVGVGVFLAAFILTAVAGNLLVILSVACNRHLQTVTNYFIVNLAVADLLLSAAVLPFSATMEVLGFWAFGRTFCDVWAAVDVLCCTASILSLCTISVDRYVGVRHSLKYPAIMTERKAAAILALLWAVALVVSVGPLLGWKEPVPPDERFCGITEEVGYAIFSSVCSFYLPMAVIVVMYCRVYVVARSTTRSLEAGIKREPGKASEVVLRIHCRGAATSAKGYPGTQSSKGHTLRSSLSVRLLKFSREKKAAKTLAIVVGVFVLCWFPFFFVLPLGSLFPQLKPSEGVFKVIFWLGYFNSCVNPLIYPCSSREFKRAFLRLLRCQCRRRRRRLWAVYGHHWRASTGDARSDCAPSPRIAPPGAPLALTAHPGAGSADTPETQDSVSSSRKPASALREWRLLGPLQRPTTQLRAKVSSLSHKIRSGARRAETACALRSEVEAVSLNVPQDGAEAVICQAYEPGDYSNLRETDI

Structure (SMILES) | Selectivity [1] | pKb [2] | Selectivity [3] | Ki [4] [µM] | Selectivity [5] | pKb [6] | Selectivity [7] | Ki [8] [µM]
CN(CCOc1ccccc1)CC1COC(c2ccccc2)(c2ccccc2)O1.O=C(O)C(=O)O (stereo not given) | 10 | 5.06 | < 0.9 | 0.832 | < 0.3 | 5.31 | 0.6 | 0.257
C[N+](C)(CCOc1ccccc1)CC1COC(c2ccccc2)(c2ccccc2)O1.O=C([O-])C(=O)O (stereo not given) | > 15 | < 5 | < 0.03 | 0.0339 | < 0.02 | 5.6 | < 0.3 | 0.0204
O=C(O)C(=O)O.c1ccc(OCCNCC2COC(c3ccccc3)(c3ccccc3)O2)cc1 (stereo not given) | 162 | 6.16 | 3 | 0.0372 | 6 | 5.86 | 2 | 0.0631
COc1ccccc1OCCNCC1COC(c2ccccc2)(c2ccccc2)O1.O=C(O)C(=O)O (stereo not given) | 13 |  | 3 | 0.0245 | 7 |  | 1 | 0.0457

From ChEMBL document CHEMBL1136765, “1,3-dioxolane-based ligands as a novel class of alpha1-adrenoceptor antagonists” (J Med Chem, 2003)
